From PubChem
STAT1 activator = STAT1 signaling activation; NIH 3T3 STAT1-luciferase reporter, IFN-gamma, luminescence; 100% = IFN-gamma alone, no compound; activation (% of control), % at 5.5 µM; actives 2.6% (n = 200,000);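 active = activation above the screen-wide mean activation plus 3 SD, cut at about 130% in these data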;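 also: raw ratio to IFN-gamma control signal so 100% means no change and 0% no light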
FLuc stim CS = firefly luciferase counter-screen for stimulation assays; P08659; ATPlite luciferase biochemical, luminescence, 10 min; 0 = ATP-free wells, 1 = DMSO control; activation factor at 10 µM; 200,000 tested, under 10 active; AID 1027;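 active = luciferase activation factor, scaled between plate controls, of at least 2 with compound at 10 µM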
Target sequence (P08659 whole entry, looked up): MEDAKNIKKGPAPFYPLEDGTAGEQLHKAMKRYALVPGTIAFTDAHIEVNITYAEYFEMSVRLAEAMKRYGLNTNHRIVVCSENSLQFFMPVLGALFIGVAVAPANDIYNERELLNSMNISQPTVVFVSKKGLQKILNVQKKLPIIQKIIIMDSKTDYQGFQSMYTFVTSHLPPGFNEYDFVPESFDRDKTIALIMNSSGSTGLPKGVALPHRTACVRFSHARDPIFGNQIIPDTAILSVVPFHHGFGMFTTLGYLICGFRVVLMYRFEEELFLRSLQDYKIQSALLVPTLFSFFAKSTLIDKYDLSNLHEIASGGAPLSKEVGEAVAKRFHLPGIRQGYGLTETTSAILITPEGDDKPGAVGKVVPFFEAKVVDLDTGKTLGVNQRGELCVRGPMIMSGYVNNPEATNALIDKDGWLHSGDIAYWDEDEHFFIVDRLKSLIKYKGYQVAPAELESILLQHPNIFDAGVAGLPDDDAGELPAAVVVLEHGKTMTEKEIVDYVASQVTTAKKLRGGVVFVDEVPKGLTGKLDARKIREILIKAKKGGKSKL
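Material: luciferase plus luciferin reagent, cell-free. Medium: PBS buffer for ATP. Also added: ATP substrate, dispensed from a 10.24 µM working solution in PBS. Doses: test compounds dosed from 2 mM stocks in 100% DMSO. Incubation: 10 min post-reagent at room temperature. Technique: light output (luminescence). Read-out basis: luminescence gain marking luciferase activators.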
Pf gametocyte = P. falciparum stage V gametocyte viability inhibition; P. falciparum stage V gametocytes, ATP luminescence, 24 h; actives 0.065% (n = 150,000); inhibition, % at 10.9 µM;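 active = inhibition above the mean plus 3 SD of compounds within the control limits, set per campaign, cut at about 38% in these data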;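 also: 0% = DMSO wells and 100% = medium only without gametocytes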
NF-kB neuron act = NF-kB expression increase, human neuronal cells. NF-kB reporter expression; hits give high values. fold change at 12.5 µM. actives 1.6% (n = 190,000). AID 1239; in the data active = fold change above about 3.3
APP 5'UTR act = activates APP 5'UTR luciferase reporter; SH-SY5Y APP 5'UTR luciferase reporter, luminescence; zero percent = DMSO vehicle wells; activation, % at 2 µM; actives 1% (n = 190,000); AID 1276;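 active = activation above a set limit, based on mean plus 3 SD of controls, cut at about 140% in these data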
FLuc inh counter = counter-screen for luciferase assay inhibitors: firefly luciferase inhibition | ATPLite firefly luciferase biochemical luminescence, 10 min | inhibition, % at 10 µM | actives 1.5% (n = 200,000) | AID 1006;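 active = inhibition above about 50% when tested at 10 µM, limit read from the data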
* = called active by the depositor; . = not tested or not shown. In the library only some 3.5% were active in any assay of this set; here they are far more common.

SMILES	STAT1 activator	FLuc stim CS	Pf gametocyte	NF-kB neuron act	APP 5'UTR act	FLuc inh counter
O=C(CSc1ncnc2c1nnn2Cc1ccccc1F)N1CCN(c2ccccc2)CC1	97.2	1	.	1.14	8.9	-4.4
c1ccc(-c2csc(-c3ccncc3)n2)cc1	132.7*	1	21.8	1.4	7.4	3.4
C/C(=N\NC(N)=O)c1ccc(-n2ccnc2)cc1	97.1	1.1	-7.3	1.33	-16.5	-6.8
COc1cc(/C=C2\CC/C(=C\c3cc(OC)c(O)c(OC)c3)C2=O)cc(OC)c1O	131.9*	1	-2.0	0.67	-5.0	-1.5
O=[N+]([O-])c1nn(-c2ccc3c(c2)OCCO3)n(O)c1=NCc1ccc(F)cc1Cl	141.8*	0.9	-34.4	2.15	165.4*	9.5
CNC(=O)c1cc2c(ccc3ccccc32)o1	133.0*	0.9	0.6	1.33	27.1	7.7
CCCCNC(=O)c1cc(-c2ccc(OC)cc2)on1	119.8	0.9	8.1	3.57*	34.6	14.8
O=C(Nc1ccc(N2CCCCC2)cc1)c1cncc(Br)c1	133.7*	0.7	.	4.05*	108.1	30.0
Cn1cccc1/C=C1\SC(=S)N(Nc2ccccc2)C1=O	.	.	-7.8	.	.	.
CCCCc1nnc(NC(=O)C=C(C)C)s1	99.7	1	.	1.42	14.3	0.1
COc1ccc(/C(C)=N/NC(=S)NCCc2ccccc2)cc1	96.9	1	39.2*	1.14	25.7	-2.6
O=C(Nc1ccc(N2CCCC2)cc1)c1ccc2ccccc2c1	118.8	0.9	-26.3	1.63	133.8	13.9
Cc1ccc(/C(N)=N/OC(=O)CCC2CCCCC2)cc1	100.3	1	-8.6	2.28	3.3	1.9
COc1ccc2oc(=O)c(-c3ccccc3C(=O)N3CCOCC3)cc2c1	90.4	1	.	0.95	-2.4	-3.0
CC(C)c1ccc(N2C=Nc3ccc(C(C)C)cc3C2)cc1	.	.	-15.1	.	.	.
CC1CC1C(=O)OCC(=O)NC(=O)NC12CC3CC(CC(C3)C1)C2 (centres undefined)	126.9	1	-20.2	1.56	10.6	-3.4
Cc1nn(-c2ccccc2)c(Cl)c1/C=N/NC(=O)c1ccco1	140.8*	0.4	9.0	2.21	85.3	57.5*
Cc1sc2nc3ccc(N4CCCC4)nn3c(=O)c2c1C	116.1	0.8	.	1.26	19.7	24.3
O=c1cc(CSc2nnc(COc3cccc4ccccc34)o2)c2ccccc2[nH]1	.	.	10.9	.	.	.
C(=N\Nc1nc2ccccc2s1)/c1ccco1	143.5*	0.4	.	5.51*	202.6*	61.9*
COc1ccc2[nH]c(=O)c(CNc3ccccc3)cc2c1	129.1*	1	.	1.25	42.9	2.1
Cc1ccc2nc(-c3ccc(NC(=O)CCS(=O)(=O)c4ccccc4)cc3)sc2c1	91.6	0.9	.	3.6*	126.0	10.6
Cc1ccc(N2C(=O)c3cccc4c([N+](=O)[O-])ccc(c34)C2=O)c2cccnc12	.	.	10.1	.	.	.
N/C(=N\OC(=O)c1ccccc1[N+](=O)[O-])c1ccccn1	94.2	0.3	10.9	3.92*	103.6	69.1*
COc1cc(C(=O)Nc2nc3ccccc3[nH]2)cc(OC)c1OC	97.5	1	-13.5	0.81	-13.0	0.8
SMILES	STAT1 activator	FLuc stim CS	Pf gametocyte	NF-kB neuron act	APP 5'UTR act	FLuc inh counter
CCOC(=O)N1CCN(C(=O)CCSc2ccc(C)cc2)CC1	105.3	1.1	-9.2	1.3	22.5	-5.2
Cn1c(CBr)c(C(=O)c2ccc([N+](=O)[O-])cc2)c(=O)n(C)c1=O	.	.	23.7	.	.	.
Cc1cc(S(=O)(=O)NCC2CCCO2)c(C)cc1Br (centres undefined)	.	.	4.3	.	.	.
CN(c1ccccc1)c1cc(Br)nc(Br)c1	.	.	7.9	.	.	.
COc1ccc2c(c1)Cc1sc(NC(=O)c3cccs3)nc1-2	149.3*	0.9	-11.5	1.55	115.0	9.5
COc1cccc(NC(=S)N(CCN(C)C)Cc2cccs2)c1	105.4	1.1	-9.9	5.78*	5.4	-8.0
Nc1nc(-c2ccc(-c3ccccc3)cc2)cs1	140.8*	0.3	17.7	7.86*	178.8*	71.7*
C1CCN(c2c3c(nc4nnnn24)CCCC3)CC1	100.7	1.1	.	1.19	5.5	-6.6
N/C(=N\OC(=O)c1cc([N+](=O)[O-])ccc1Cl)c1cccnc1	.	.	-5.3	.	.	.
COCCNC(=S)N(CCO)Cc1cc2cc3c(cc2[nH]c1=O)OCCO3	.	.	-24.0	.	.	.
COc1ccc(OC(=O)c2cc3ccccc3o2)cc1	99.0	0.4	-4.6	1.13	-4.3	57.1*
Cc1ccsc1/C=N/Nc1nc2ccccc2s1	180.9*	0.4	-29.9	10.7*	231.9*	64.0*
O=C(O/N=C1/CCCc2occc21)c1ccccc1	101.5	0.3	14.2	1.28	-10.9	69.8*
O=C(CCS(=O)(=O)Cc1ccc(Cl)cc1)NCCCN1CCOCC1	100.4	1.1	.	1.3	7.3	-5.1
O=C(N/N=C/c1ccc(O)cc1O)C(=O)N/N=C/c1ccc(O)cc1O	.	.	8.1	.	.	.
C[C@H](CO)N1C[C@H](C)[C@@H](CN(C)Cc2ccncc2)Oc2c(NC(=O)C3CC3)cccc2C1=O	.	.	19.7	.	.	.
COCCN(CCOC)S(=O)(=O)c1ccc(C(=O)Nc2ccc([N+](=O)[O-])cc2OC)cc1	104.6	1	-12.4	1.35	22.9	1.8
COc1ccc(N(C(C)=O)c2nc3ccccc3[nH]2)cc1	.	.	7.9	.	.	.
Cc1nonc1OCCn1c([N+](=O)[O-])cnc1C	93.9	1	5.6	1.5	13.9	-3.7
COc1ccc2oc3ccc(OC)cc3c(=O)c2c1	143.8*	0.6	0.9	3.1	66.5	41.8
O=C(Nc1ccc(Cl)cn1)Nc1ccccc1F	138.7*	1	.	2.25	16.8	-4.7
COc1ccc(C(=O)/C=C/Nc2cc(C)on2)cc1	138.9*	0.8	.	4.27*	-36.6	24.8
CCOc1ccc2[nH]cc(C(=O)N3CCN(C4CCCCC4)CC3)c(=O)c2c1	100.2	.	.	.	7.5	.
C=C(C)CNC(=O)CCc1nnc(Cc2cccc(C(F)(F)F)c2)o1	140.2*	1.1	.	2.67	57.1	-7.3
COc1cccc2cc(C(=O)NCc3ccccc3Cl)c(=O)oc12	.	.	12.3	.	.	.
Cc1ncc(CO)c(/C=N/N=C/c2ccccc2O)c1O	109.5	0.9	-33.7	3.57*	64.2	7.5
O=C(C1CC1)N1CCc2cc(Br)cc(S(=O)(=O)NCC3COc4ccccc4O3)c21 (centres undefined)	97.3	1	.	0.84	2.8	-4.9
Cc1ccccc1-c1nnc(-c2cccs2)o1	144.2*	0.8	2.2	2.07	73.3	23.9
COc1ccc(NC(=S)N(CCCN2CCCCC2)Cc2cccs2)cc1	100.6	1.1	-6.0	0.96	-11.2	-6.7
